This note sets out measurements from ChEMBL document CHEMBL4808178 (J Med Chem, 2021).

Data set [1] deals with Dual specificity protein kinase CLK2 (Homo sapiens, UniProt P49760). In words: Inhibition of CLK2 (unknown origin) assessed as residual activity at 1 uM relative to control. In outline:
(§1)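 Single-concentration screen at 1 μmol/L against a panel of 208 kinases, run as a commercial service; activity expressed relative to control.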

Data set [2] deals with Epidermal growth factor receptor (Homo sapiens) (UniProt P00533). In words: Inhibition of EGFR (unknown origin) assessed as residual activity at 1 uM relative to control. In outline: as §1
Epidermal growth factor receptor (Homo sapiens), sequence (P00533 whole entry): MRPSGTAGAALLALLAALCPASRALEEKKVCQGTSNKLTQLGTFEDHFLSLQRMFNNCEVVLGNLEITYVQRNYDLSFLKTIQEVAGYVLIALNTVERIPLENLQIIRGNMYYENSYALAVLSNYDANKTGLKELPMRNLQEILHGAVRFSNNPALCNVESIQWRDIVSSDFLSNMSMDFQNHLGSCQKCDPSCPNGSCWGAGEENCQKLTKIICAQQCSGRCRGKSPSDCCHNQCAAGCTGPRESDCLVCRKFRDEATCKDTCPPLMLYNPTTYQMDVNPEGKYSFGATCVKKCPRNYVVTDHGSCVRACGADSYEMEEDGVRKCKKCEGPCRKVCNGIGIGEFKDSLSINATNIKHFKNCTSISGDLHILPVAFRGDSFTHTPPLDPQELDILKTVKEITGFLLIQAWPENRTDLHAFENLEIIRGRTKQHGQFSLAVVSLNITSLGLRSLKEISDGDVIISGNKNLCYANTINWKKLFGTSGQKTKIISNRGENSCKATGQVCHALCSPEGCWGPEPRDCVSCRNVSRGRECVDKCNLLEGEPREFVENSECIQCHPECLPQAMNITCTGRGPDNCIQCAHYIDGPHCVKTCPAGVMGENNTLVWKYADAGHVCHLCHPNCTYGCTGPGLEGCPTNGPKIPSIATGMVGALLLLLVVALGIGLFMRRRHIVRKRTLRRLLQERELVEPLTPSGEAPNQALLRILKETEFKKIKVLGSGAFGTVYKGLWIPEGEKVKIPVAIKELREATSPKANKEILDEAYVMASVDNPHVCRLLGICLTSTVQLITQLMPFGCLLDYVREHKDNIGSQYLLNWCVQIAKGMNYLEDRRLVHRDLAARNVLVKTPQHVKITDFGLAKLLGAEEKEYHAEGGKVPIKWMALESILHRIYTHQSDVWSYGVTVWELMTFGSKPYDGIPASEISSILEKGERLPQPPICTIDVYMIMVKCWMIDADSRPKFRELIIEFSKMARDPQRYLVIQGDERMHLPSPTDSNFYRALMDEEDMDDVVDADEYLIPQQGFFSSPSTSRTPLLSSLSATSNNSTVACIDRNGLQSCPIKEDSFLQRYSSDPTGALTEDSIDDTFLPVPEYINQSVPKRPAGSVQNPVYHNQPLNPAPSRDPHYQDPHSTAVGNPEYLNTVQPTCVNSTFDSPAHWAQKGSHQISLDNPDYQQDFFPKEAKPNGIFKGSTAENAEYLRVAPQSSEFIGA
Data set [3] deals with Serine/threonine-protein kinase PLK1 (Homo sapiens) (UniProt P53350). The experiment in a line: Inhibition of PLK1 (unknown origin) assessed as residual activity at 1 uM relative to control. In short, it runs like this:
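Commercial profiling service against a 208-kinase panel; single concentration 1 μmol/L; residual kinase activity expressed relative to control.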

A further data set has as its system HT-29. In words: Cytotoxicity against human HT-29 cells assessed as reduction in cell viability incubated for 72 hrs by MTT assay. To be noted: HT-29, 72 h. The format is functional, cell-based. For orientation: Formazan colour is commonly taken as a measure of viable cells.
Data set [4] has as its target T1, Aldehyde dehydrogenase 1A1 (Homo sapiens) (UniProt P00352).
T1 sequence (whole entry): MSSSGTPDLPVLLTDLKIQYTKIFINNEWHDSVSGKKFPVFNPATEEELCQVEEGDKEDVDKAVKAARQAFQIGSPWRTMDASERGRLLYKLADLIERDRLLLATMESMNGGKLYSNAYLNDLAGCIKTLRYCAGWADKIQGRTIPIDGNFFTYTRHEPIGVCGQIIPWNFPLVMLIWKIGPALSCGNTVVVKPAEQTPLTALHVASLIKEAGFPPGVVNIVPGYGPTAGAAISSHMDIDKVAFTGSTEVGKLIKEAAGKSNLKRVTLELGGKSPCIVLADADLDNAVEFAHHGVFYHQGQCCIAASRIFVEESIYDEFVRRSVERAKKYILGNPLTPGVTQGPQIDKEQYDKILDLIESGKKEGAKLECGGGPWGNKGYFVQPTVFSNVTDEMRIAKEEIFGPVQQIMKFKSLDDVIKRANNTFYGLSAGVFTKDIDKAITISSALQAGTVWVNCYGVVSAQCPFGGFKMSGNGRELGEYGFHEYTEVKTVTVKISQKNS
In words: Inhibition of ALDH1A1 in human HCT116 cells at 5 uM after 24 hrs by aldefluor staining based fluorescence analysis. The format is cell-based. To be noted: HCT-116. In short, it runs like this: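 HCT-116 cells, 2 × 10⁵/well, grown overnight at 37 °C, 5% CO₂, then treated 24 h (vehicle DMSO). Aldefluor staining read in FITC channel by FACS for proportion of ALDH⁺ cells; DEAB-pretreated cells set baseline fluorescence.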

Data set [5] deals with HCT-116. In words: Inhibition of cell stemness in human HCT116 cells assessed as reduction in Nanog mRNA transcription levels at 20 uM after 24 hrs by RT-qPCR analysis. It counts as functional, cell-based. In short, it runs like this:
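Sorted ALDH⁺ HCT-116 cells treated 24 h; TRIZOL RNA, one-step RT-qPCR (RT 10 min 55 °C; 95 °C 1 min; 39 cycles 95 °C 10 s/60 °C 30 s) with melting-curve check; β-actin reference; fold change by 2^−ΔΔCt; t test, mean ± SD, n = 3.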
A general note: Real-time PCR tracks product formation cycle by cycle.

Data set [6] deals with Glycogen synthase kinase-3 beta (Homo sapiens) (UniProt P49841). The experiment in a line: Inhibition of GSK3beta phosphorylation at serine 9 in human HCT-116 cells after 24 hrs by Western blot analysis. The format is cell-based. To be noted: dose 5-20 µM. In outline: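 HCT-116 cells at 2 × 10⁵ cells/mL in DMEM/10% FBS, grown 12 h at 37 °C, then treated 24 h (vehicle DMSO). Lysates quantified by BCA, run on 10% SDS-PAGE, PVDF transfer, blocked in 5% milk/TBST, primary antibodies 4 °C overnight, HRP secondary 2 h, chemiluminescent detection; normalized to β-actin, n = 3.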
Glycogen synthase kinase-3 beta (Homo sapiens), sequence (P49841 whole entry, looked up): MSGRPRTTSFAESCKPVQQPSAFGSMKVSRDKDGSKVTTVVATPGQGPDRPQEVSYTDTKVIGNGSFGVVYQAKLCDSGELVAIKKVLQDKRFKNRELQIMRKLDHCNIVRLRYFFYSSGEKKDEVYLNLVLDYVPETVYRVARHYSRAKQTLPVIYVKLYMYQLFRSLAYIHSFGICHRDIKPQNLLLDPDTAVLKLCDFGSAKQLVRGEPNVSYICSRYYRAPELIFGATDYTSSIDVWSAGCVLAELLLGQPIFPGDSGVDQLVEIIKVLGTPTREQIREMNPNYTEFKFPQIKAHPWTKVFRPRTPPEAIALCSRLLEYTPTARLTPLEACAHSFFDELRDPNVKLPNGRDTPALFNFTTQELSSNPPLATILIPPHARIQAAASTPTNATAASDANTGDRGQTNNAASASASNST
In general terms: Immunoblotting shows a protein as a band on a membrane.

Data set [7] has as its system HCT-116. The experiment in a line: Effect on Wnt/beta-Catenin signaling in human HCT116 cells assessed as reduction in cyclin-D1 mRNA level at 20 uM after 24 hrs by RT-qPCR analysis. It counts as functional, cell-based. In short, it runs like this: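 HCT-116 cells treated 24 h; total RNA by TRIZOL, one-step RT-qPCR: 55 °C 10 min, 95 °C 1 min, then 39 cycles of 95 °C 10 s and 60 °C 30 s, with melting-curve and no-template controls. β-Actin as internal standard; relative expression by 2^−ΔΔCt, mean ± SD (n = 3).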

The test system of data set [8] is HCT-116. The experiment in a line: Inhibition of cell invasion in human HCT-116 cells at 5 uM after 24 hrs by crystal violet staining based inverted microscopic analysis. It counts as functional. In short, it runs like this: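 Transwell chambers ([…]); 1 × 10⁵ HCT-116 cells in serum-free medium in upper compartment, DMEM + 10% FBS as chemoattractant below; treated 24 h (vehicle DMSO); non-invading cells swabbed off, lower-surface cells crystal violet stained 30 min, counted by inverted microscope; mean ± SD, n = 3.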

In data set [9] the test system is HCT-116. In words: Induction of apoptosis in human HCT116 cells assessed as early apoptotic cells at 5 uM after 24 hrs by annexin V-FITC/propidium iodide staining based flow cytometry (reference value: 1%). The format is functional.
Data set [10] relates to HCT-116. The experiment in a line: Induction of apoptosis in human HCT116 cells assessed as late apoptotic cells at 5 uM after 24 hrs by annexin V-FITC/propidium iodide staining based flow cytometry (reference value: 5.1%). It counts as functional.
The subject of data set [11] is HCT-116. In words: Induction of apoptosis in human HCT116 cells assessed as necrotic cells at 5 uM after 24 hrs by annexin V-FITC/propidium iodide staining based flow cytometry (reference value: 5.6%). It counts as functional.
For data set [12], the system named is HCT-116. In words: Induction of apoptosis in human HCT116 cells assessed as early apoptotic cells at 10 uM after 24 hrs by annexin V-FITC/propidium iodide staining based flow cytometry (reference value: 1%). The format is functional.
Data set [13] relates to HCT-116. In words: Induction of apoptosis in human HCT116 cells assessed as late apoptotic cells at 20 uM after 24 hrs by annexin V-FITC/propidium iodide staining based flow cytometry (reference value: 5.1%). The format is functional.
Data set [14] can be described thus: Half life in Sprague-Dawley rat at 25 mg/kg, po measured up to 48 hrs by LC-MS/MS analysis. The format is ADME, organism-based. To be noted: in vivo. In short, it runs like this: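 Overnight-fasted male SD rats (about 250−270 g), three per group, single oral 25 mg/kg; test compound suspended in 5% CMC-Na, control as sodium salt in phosphate buffer. Blood sampled 0.25–48 h, plasma by centrifugation, stored −40 °C, quantified by LC−MS/MS against plasma standard curve (3–3000 ng/mL) with internal standard; model-fitted PK parameters.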

Data set [15] can be described thus: Toxicity in BALB/c mouse xenografted with human HCT116 cells assessed as effect on liver tissue at 60 to 90 mg/kg, po administered twice daily for 4 weeks and measured every 3 days by HE staining based assay. The format is organism-based, HCT-116. To be noted: in vivo, 672 h, dose 60-90 mg/kg. In short, it runs like this: (§2)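 Male 5-week BALB/c nude mice (16−18 g), 0.2 mL of 5 × 10⁷ cells/mL HCT-116 injected into right armpit; at ~100 mm³ randomized, 5/group; intragastric 60 or 90 mg/kg twice daily for 4 weeks; tumor volume and body weight every 3 days; after sacrifice heart, liver, spleen, lung, kidney HE-stained.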

Data set [16] in a line: Toxicity in BALB/c mouse xenografted with human HCT116 cells assessed as effect on lung tissue at 60 to 90 mg/kg, po administered twice daily for 4 weeks and measured every 3 days by HE staining based assay. It counts as organism-based, HCT-116. To be noted: in vivo, 672 h, dose 60-90 mg/kg. In short, it runs like this:
as §2

Active and inactive are the calls of the source.

Serine/threonine-protein kinase PLK1 (Homo sapiens), sequence (P53350 whole entry): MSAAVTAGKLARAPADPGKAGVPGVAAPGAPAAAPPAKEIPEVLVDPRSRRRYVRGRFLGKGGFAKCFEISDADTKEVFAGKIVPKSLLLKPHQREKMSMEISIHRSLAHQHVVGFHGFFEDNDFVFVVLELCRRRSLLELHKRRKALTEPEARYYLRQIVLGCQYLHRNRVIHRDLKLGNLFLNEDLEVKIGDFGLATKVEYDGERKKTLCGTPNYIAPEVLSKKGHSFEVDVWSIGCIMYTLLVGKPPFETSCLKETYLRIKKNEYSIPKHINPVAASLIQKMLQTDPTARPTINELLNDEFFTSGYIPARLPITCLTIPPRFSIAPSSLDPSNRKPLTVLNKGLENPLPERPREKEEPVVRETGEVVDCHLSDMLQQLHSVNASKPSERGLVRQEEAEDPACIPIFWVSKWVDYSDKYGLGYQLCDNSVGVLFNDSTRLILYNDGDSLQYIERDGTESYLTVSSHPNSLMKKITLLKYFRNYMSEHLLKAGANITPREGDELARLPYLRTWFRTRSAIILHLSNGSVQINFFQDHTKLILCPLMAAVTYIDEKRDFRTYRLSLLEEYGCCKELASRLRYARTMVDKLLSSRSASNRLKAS
Dual specificity protein kinase CLK2, sequence (P49760 whole entry, looked up): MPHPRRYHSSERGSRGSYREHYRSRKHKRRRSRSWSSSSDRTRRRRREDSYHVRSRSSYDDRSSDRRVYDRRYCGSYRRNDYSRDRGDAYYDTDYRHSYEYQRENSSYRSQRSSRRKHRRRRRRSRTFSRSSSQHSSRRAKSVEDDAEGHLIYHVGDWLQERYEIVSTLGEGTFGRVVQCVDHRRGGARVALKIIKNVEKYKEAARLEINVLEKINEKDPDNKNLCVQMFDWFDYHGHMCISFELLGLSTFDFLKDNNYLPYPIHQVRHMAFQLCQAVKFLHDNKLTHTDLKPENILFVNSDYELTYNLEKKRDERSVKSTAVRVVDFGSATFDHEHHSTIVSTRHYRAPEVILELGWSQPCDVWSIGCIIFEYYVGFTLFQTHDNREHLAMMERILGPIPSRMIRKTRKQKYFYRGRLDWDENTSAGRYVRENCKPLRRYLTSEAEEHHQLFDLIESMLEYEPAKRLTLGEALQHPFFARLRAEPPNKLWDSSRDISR

With `O=C(NCCO)c1ccc2c(c1)nc(Nc1cccc(Cl)c1)c1ccncc12`, the Activity turned out to be 22.1% in data set [1]; 34.1% in [2]; 40.5% in data set [3]; 18% with HCT-116 [9]; 14.3% with HCT-116 [10]; 7% in the data set on HCT-116 [11]. For the same compound, the Activity is reported as 12.6% with HCT-116 [12], 32.9% with HCT-116 [13], “Non-Toxic” in data set [15] and “Non-Toxic” in [16]. The IC50 – broadly, the point on the concentration scale where inhibition reaches its midpoint – in the data set with HT-29 was determined as 5.18 µM. In addition, the results for the inhibition in [4] and in [6] were 77% and “Dose-Dependent Effect”, respectively. The inhibition (usually the percentage by which the read-out fell short of the control) in the data set with HCT-116 [5] is “Active”. For the same compound, the result with HCT-116 [7] and in the data set on HCT-116 [8] was Active. Also, in data set [14], the half-life (usually the time needed for the level to fall by half in the phase considered) is 6.67 h.
